The bioavailability is dose-corrected exposure relative to a reference, in per cent. A low value points to little systemic uptake. One may read the clearance as the volume of plasma or blood freed of the substance per unit of time. For orientation: half-life means the time in which the quantity being followed falls by half. A high value points to slow loss. By inhibition is commonly meant the drop in the measured response relative to a control, in per cent. A word on the MRT: it is the average time that molecules of a dose stay in the body. One may read the Cmax as the peak of the concentration-time curve. The term CL/F denotes the apparent clearance, not corrected for the fraction that reaches the circulation. What is called AUC(0-t) is exposure summed from dosing to a finite time, without extrapolation to infinity. A high value points to high exposure. By AUC(0-inf) is commonly meant total exposure, with the tail of the curve extrapolated. A low value points to low exposure.

The source of these data is ChEMBL document CHEMBL4834416, “The Discovery of Novel ACA Derivatives as Specific TRPM2 Inhibitors that Reduce Ischemic Injury Both In Vitro and In Vivo” (J Med Chem, 2021).

A short description of series [1]: Oral bioavailability in C57BL/6 mouse plasma at 1 mg/kg, IG by LC-MS/MS analysis. In kind it is ADME, organism-based.
A short description of series [2]: Clearance in C57BL/6 mouse plasma at 1 mg/kg, iv by LC-MS/MS analysis. Format: ADME, organism-based.
A further series deals with Mus musculus. Put plainly: Neuroprotective activity in mouse model of transient middle cerebral artery occlusion-induced cerebral ischemia-reperfusion injury assessed as reduction neurological score at 3 mg/kg, iv treated for 3 hrs after onset of reperfusion by TTC staining based assay (reference value: 2.4 +/- 0.5). In kind it is functional.
The nature of series [3]: Half life in C57BL/6 mouse plasma at 0.3 mg/kg, iv by LC-MS/MS analysis. In kind it is ADME, organism-based.
The target in a further series is Phospholipase A2 (Homo sapiens, UniProt P04054). Put plainly: Inhibition of PLA2 (unknown origin) using soybean phosphatidylcholine as substrate at 3 uM preincubated for 30 mins followed incubated for 60 mins after substrate addition by microplate reader relative to control. Put shortly:
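PLA2 (4 μg/L in PBS) was preincubated 30 min at 37 °C with inhibitor in 125 mM Tris. Substrate was then added for 60 min: soybean phosphatidylcholine with Tris, CaCl₂, sodium deoxycholate and 0.5% Triton X-100. Liberated free fatty acids were quantified colorimetrically at OD550. Results are % inhibition versus enzyme without inhibitor, n = 3.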

The nature of series [4]: MRT in C57BL/6 mouse plasma at 10 mg/kg, IG by LC-MS/MS analysis. Format: ADME, organism-based. The note with it: po.
Series [5] can be described thus: Cmax in C57BL/6 mouse plasma at 100 mg/kg, IG by LC-MS/MS analysis. In kind it is ADME, organism-based. Further details: route […], dose 100 mg/kg. Conditions: po.
Series [6] can be described thus: Clearance in C57BL/6 mouse plasma at 10 mg/kg, IG by LC-MS/MS analysis. In kind it is ADME, organism-based. Conditions: po.
A short description of series [7]: AUC (0 to t) in C57BL/6 mouse plasma at 0.3 mg/kg, iv by LC-MS/MS analysis. On the set-up: dose 0.3 mg/kg. In kind it is ADME, organism-based.
The subject of another series is SH-SY5Y. Put plainly: Neuroprotective activity against oxygen glucose deprivation/reperfusion-induced cell death in human SH-SY5Y cells assessed as cell viability at 1 to 30 uM […] by CCK8 assay relative to control. Conditions: dose 1-30 µM. Format: functional.
Series [8] in a line: AUC (0 to infinitive) in C57BL/6 mouse plasma at 100 mg/kg, IG by LC-MS/MS analysis. In kind it is ADME, organism-based. On the set-up: route […], time infinity, dose 100 mg/kg. The note with it: po.

Sequence of Phospholipase A2 (P04054 23-148 limits assumed): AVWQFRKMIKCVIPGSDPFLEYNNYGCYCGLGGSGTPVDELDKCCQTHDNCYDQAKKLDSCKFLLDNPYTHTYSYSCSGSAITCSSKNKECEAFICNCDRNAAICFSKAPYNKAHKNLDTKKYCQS

Take `O=C(/C=C/c1ccc(-c2cccc(C(F)(F)F)c2)cc1)Nc1ccccc1C(=O)O`: the bioavailability in [1] amounted to 84.8%. Moreover, in series [2], the clearance was 0.882 mL/min/kg. For the same molecule, the results for the Activity in the series with Mus musculus and with SH-SY5Y were 1.8 and 80%, respectively. The molecule also gave a half-life in series [3] of 0.93 h. Also, on Phospholipase A2, the inhibition was determined as 7.8%. In addition, the MRT in series [4] was 2.25 h. This molecule also returned a Cmax in series [5] of 168 µg/mL. In addition, the apparent clearance (CL/F) in series [6] was 1.04 mL/min/kg. In series [7], the AUC(0-t) was determined as 5.2 µg·h/mL. Moreover, in [8], the AUC(0-inf) was determined as 1870 µg·h/mL.
